Data set [1] concerns primary adult rat cardiomyocytes. Description: Trypan blue staining of dead cells, primary cardiomyocytes + DOX. Type of data set: cell-based.
Data set [2] has the same test system. Description: LDH release of primary cardiomyocytes. The data set is classed as cell-based. The note with it: 12 h. In short, it runs like this: (§1)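 Cardiomyocytes came from male SD rats (about 280 g), isolated by Langendorff collagenase II/hyaluronidase perfusion and purified by three gravity sedimentations. They were cultured on laminin in M199 with 10% FBS, penicillin-streptomycin and glutamine. Cells were exposed with or without DOX and with or without test compound for 12 h. Cells and supernatant were measured with commercial ATP and LDH-activity kits. Mean ± SEM.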
(In general: LDH in the medium is a marker of cell lysis.)

Data set [3] has the same test system. Description: Total ROS by DCFH-DA staining, flow cytometry. Type of data set: cell-based.
For data set [4], the system named is DOX-induced HF mice. The data set is described as follows: Survival in acute DOX-induced HF mouse model. Type of data set: in vivo, mouse (ICR). The gist of the method:
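Male ICR mice (about 40 g, 10 weeks) had acute heart failure induced by a single i.p. 15 mg/kg DOX dose. From Day 15 to 28 they were dosed i.p. daily with test compound (50, 100 or 200 mg/kg), cedilanid 150 mg/kg or PBS 10 mL/kg. Deaths were recorded daily, and survival was analysed by Kaplan–Meier.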

Data set [5] relates to DOX-induced HF mice. Description: Serum CK and LDH activity in DOX-induced HF mice. Type of data set: in vivo, mouse (ICR). The note with it: glycnsisitin A i.p. daily Days 15–28. In short, it runs like this:
(§2)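 Male ICR mice (about 40 g, 10-week-old, SPF) received a single i.p. DOX dose of 15 mg/kg; heart failure was established by Day 14. On Days 15–28 they were dosed i.p. daily with test compound (50, 100 or 200 mg/kg), cedilanid 150 mg/kg, or PBS 10 mL/kg. Blood was taken 8 h after dosing on Day 29 and spun 4500 rpm, 15 min, 4 °C. Serum CK and LDH activities and BNP and NT-proBNP were measured by kits. Mean ± SEM.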

The test system of data set [6] is myocardium of DOX-treated mice. The data set is described as follows: Myocardial iron content. Type of data set: in vivo, mouse. The note with it: with or without glycnsisitin A, ferrozine, 550 nm. The gist of the method: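 Heart tissue from DOX-induced heart-failure mice (± test compound) was homogenised in lysate. Homogenate was mixed 1:1 with permanganate-containing solution A and held 1 h at 60 °C, then cooled. Iron (ferrozine) detection reagent was added for 30 min at room temperature. Absorbance was read at 550 nm and iron content calculated from a standard curve.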

Data set [7] relates to transferrin. Description: Immunoblot of transferrin in heart tissues. The data set is classed as in vivo, mouse.
Data set [8] has as its system TFRC. The data set is described as follows: Immunoblot of TFRC in heart tissues. The note with it: glycnsisitin A with or without DOX, DOX alone in HF tissue. The data set is classed as in vivo, mouse. In general terms: A western blot detects proteins with antibodies after separation by electrophoresis.
Another data set has as its system H9C2 cardiomyocytes. Description: Alamar blue cell viability, DOX-injured H9C2 cardiomyocytes. The data set is classed as cell-based, rat. The note with it: in vitro model of DOX-induced cardiomyocyte injury. In short, it runs like this:
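H9C2 cells were grown in DMEM with 10% FBS and penicillin-streptomycin at 37 °C, 5% CO2, then seeded at 5000/well overnight. Cells were co-treated with DOX and test compound for 12 h, then incubated 4 h in medium with 10% alamar blue. Fluorescence was read at ex 530/em 590 nm. Viability = (treated − medium)/(control − medium) × 100; EC50 calculated.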
Background: Resazurin is reduced to fluorescent resorufin, in cell work by metabolically active cells.

Data set [9] has as its system primary adult rat cardiomyocytes. Description: Alamar blue assay, DOX-injured primary cardiomyocytes. Type of data set: cell-based. In short, it runs like this: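 Cardiomyocytes came from male Sprague-Dawley rats (~280 g) by Langendorff perfusion with collagenase II/hyaluronidase/BSA and stepwise CaCl2. Cells were purified by three gravity sedimentations and cultured on laminin in M199 with 10% FBS, penicillin-streptomycin and 1% glutamine. DOX-injured cells received test compound, and viability was read by alamar blue.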

For data set [10] the test system is unchanged. The data set is described as follows: ATP levels of primary cardiomyocytes. The note with it: 12 h. The data set is classed as cell-based. The gist of the method: as §1
The test system is the same in data set [11]. Description: Mitochondrial ROS by MitoSOX staining. The data set is classed as cell-based. The note with it: 10 μmol/L glycnsisitin A with 8.6 μmol/L DOX, 6 h, confocal. In short, it runs like this: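 Primary adult rat cardiomyocytes in glass-bottomed confocal dishes received test compound and/or DOX for 6 h. They were then loaded with MitoSOX Red for 30 min at 37 °C, 5% CO2, in the dark, and washed three times with warm HBSS containing Ca/Mg. Fluorescence was imaged by laser confocal microscopy (ex 396/em 610 nm).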

Data set [12] deals with DOX-induced HF mice. The data set is described as follows: Echocardiography in DOX-induced HF mice. The note with it: compared with cedilanid. Type of data set: in vivo, mouse (ICR). The gist of the method: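 Male ICR mice (~40 g, 10 weeks) got a single i.p. DOX 15 mg/kg, with HF established by Day 14. On Day 28, 8 h post-dose, mice were anesthetized with avertin on a 37 °C table. M-mode short-axis scans at papillary level (10 MHz, 10–20 cycles) gave LVAWd.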

In data set [13] the test system is DOX-induced HF mice. The data set is described as follows: Heart histology. Type of data set: in vivo, mouse (ICR). The note with it: compared with cedilanid. The gist of the method: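 Heart failure was induced in male ICR mice by a single i.p. DOX dose (15 mg/kg). Test compound (50/100/200 mg/kg), cedilanid ([…]) or PBS was then given i.p. daily on Days 15–28. Hearts were collected on Day 29, fixed in 4% paraformaldehyde and sectioned. H&E staining was scored for myocardial histopathology; Masson trichrome was quantified as relative fibrosis area.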

Data set [14] deals with DOX-induced HF mice. Description: BNP and NT-proBNP levels in DOX-induced HF mice. The data set is classed as in vivo, mouse (ICR). The note with it: compared to DOX-induced HF mice. In short, it runs like this:
as §2

The target of data set [15] is T1, transferrin (Homo sapiens, UniProt P02787). Description: SPR on transferrin-coated CM5 sensor chips. Type of data set: binding. The gist of the method: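 Test compound was flowed over at a range of concentrations and response units recorded. KD was derived by the instrument's evaluation fitting.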
T1 sequence (P02787 20-698, species assumed): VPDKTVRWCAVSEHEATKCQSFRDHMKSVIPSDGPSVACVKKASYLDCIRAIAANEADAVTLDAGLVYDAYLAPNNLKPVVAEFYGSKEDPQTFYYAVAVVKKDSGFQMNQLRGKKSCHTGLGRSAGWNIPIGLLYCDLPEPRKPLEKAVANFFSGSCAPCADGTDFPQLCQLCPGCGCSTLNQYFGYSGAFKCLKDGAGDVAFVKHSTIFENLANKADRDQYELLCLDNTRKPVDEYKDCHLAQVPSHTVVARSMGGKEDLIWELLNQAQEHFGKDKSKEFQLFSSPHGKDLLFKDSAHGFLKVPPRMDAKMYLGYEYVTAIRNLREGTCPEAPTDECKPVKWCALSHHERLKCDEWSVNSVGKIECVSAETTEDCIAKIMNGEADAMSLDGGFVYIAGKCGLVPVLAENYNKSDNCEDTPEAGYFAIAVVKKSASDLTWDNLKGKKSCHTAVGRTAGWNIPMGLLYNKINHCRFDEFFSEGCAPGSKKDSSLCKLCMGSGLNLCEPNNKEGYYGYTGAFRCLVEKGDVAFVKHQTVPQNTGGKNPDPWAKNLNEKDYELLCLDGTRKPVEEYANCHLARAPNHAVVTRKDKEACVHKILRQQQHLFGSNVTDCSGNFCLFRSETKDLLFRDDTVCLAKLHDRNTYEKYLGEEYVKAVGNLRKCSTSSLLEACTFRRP
The target of data set [16] is T1, transferrin. The data set is described as follows: Relative mRNA level of transferrin in cardiomyocytes. Type of data set: cell-based. The note with it: cultured cardiomyocytes.
Data set [17] relates to TFRC. Description: Relative mRNA level of TFRC in cardiomyocytes. The data set is classed as cell-based. The note with it: cultured cardiomyocytes.
Data set [18] concerns the target T1, transferrin. Description: Protein half-life of transferrin after CHX. The note with it: compared with control. Type of data set: cell-based.
Data set [19] has as its system TFRC. Description: Protein half-life of TFRC after CHX. The note with it: compared with control. Type of data set: cell-based.
Data set [20] concerns transferrin–TFRC interaction. Description: Cellular immunoprecipitation of transferrin with TFRC. The data set is classed as cell-based. The note with it: anti-His immunoprecipitation, blotted anti-transferrin and anti-TFRC.
In data set [21] the test system is primary adult rat cardiomyocytes. The data set is described as follows: Iron content of primary cardiomyocytes, TFRC neutralization. The data set is classed as cell-based. The note with it: glycnsisitin A + DOX; with or without NAb-anti-TFRC pretreatment. The gist of the method: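 Langendorff-isolated adult rat cardiomyocytes in six-well plates were pretreated ± TFRC-neutralizing antibody, then given DOX and test compound. After two PBS washes, cells were lysed 2 h at room temperature on a shaker. Lysate was mixed 1:1 with permanganate-containing solution A and held 1 h at 60 °C, then cooled. Ferrozine iron reagent was added for 30 min at room temperature. A550 was read and iron calculated from a standard curve.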

The test system is the same in data set [22]. The data set is described as follows: LDH activity in supernatant of primary cardiomyocytes, TFRC neutralization. The note with it: DOX + glycnsisitin A; with or without TFRC block. The data set is classed as cell-based. The gist of the method: (§3)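 Adult cardiomyocytes were isolated from male Sprague-Dawley rats (about 280 g) by Langendorff perfusion with collagenase II and hyaluronidase. They were purified by three gravity sedimentations and cultured on laminin in M199 with 10% FBS, pen-strep and glutamine. Cells were pretreated with TFRC-neutralizing antibody (level not stated), then given DOX ± test compound for 12 h. Cells and supernatant were assayed with commercial LDH-activity or ATP kits. Mean ± SEM.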

Data set [23] shares this test system. The data set is described as follows: ATP content of primary cardiomyocytes, TFRC neutralization. Type of data set: cell-based. The note with it: DOX-injured cardiomyocytes + glycnsisitin A; with or without NAb-anti-TFRC. In short, it runs like this: as §3
A further data set concerns cancer cells. The note with it: clinical limitation; ref [29]; cited from earlier work.
Another data set has as its system HF patients. The note with it: supplementation; ref [8], [9]; cited from earlier work.

Take `COc1cccc2c1C(=O)c1c(O)c3c(c(O)c1C2=O)C[C@@](O)(C(=O)CO)C[C@@H]3O[C@H]1C[C@H](N)[C@H](O)[C@H](C)O1` [DOX, doxorubicin, reference compound]: the “increase in the number of trypan blue-positive cells” value in data set [1] (8.6 μmol/L DOX for 24 h, compared with solvent control) is “approximately fourfold”. The “LDH release, DOX alone” value in data set [2] is reported as “elevation in the release of lactate dehydrogenase (LDH)”. In [3], the “ROS levels, DOX alone” value is listed as “dramatically increased”. This compound displayed a mortality rate in the data set on DOX-induced HF mice [4] (single i.p. 15 mg/kg DOX) of 50%. Besides, in the data set on DOX-induced HF mice [5], the “serum CK activity” value was “markedly increased” and the “serum LDH activity” value is “markedly increased”. Further, in [6], the myocardial iron content entry is given as “significant loss of iron”. For the same compound, the “decrease in transferrin expression in heart tissue” value in the data set with transferrin [7] (DOX-treated mice, immunoblot ratio to GAPDH) was “over 50%”. The “TFRC level in mouse myocardium” value in the data set with TFRC [8] is “decreased levels of both transferrin and TFRC”.

For the compound `CC(C)[C@@H]1NC(=O)[C@@H]2Cc3ccc(cc3)O[C@H]3C[C@H](NC3=O)C(=O)N3CCC[C@H]3C(=O)N[C@@H](Cc3ccc(O)cc3)C(=O)N[C@@H](C(=O)N[C@@H](C(C)C)C(=O)N2)c2cc(ccc2O)C[C@@H](C(=O)O)NC1=O` [Glycnsisitin A], the “cardioprotective activity, relative to glycnsisitins B and C” value with H9C2 cardiomyocytes was “stronger cardioprotective activity than glycnsisitins B and C”. Moreover, in [1] (DOX 8.6 μmol/L + glycnsisitin A), the “cardiotoxicity / cell death (trypan blue)” value is “significantly attenuated the cardiotoxicity induced by DOX and reduced cell death”. In addition, in [9], the “cell survival (alamar blue)” value was “proved the primary cell protective function”. Moreover, in data set [2], the “LDH release, DOX + glycnsisitin A” value is “significantly suppressed”. Further, in data set [10] (presence vs absence of glycnsisitin A, with DOX), the “total ATP levels following DOX induction” value was “a substantial difference was observed”. Also, in data set [10] (primary cardiomyocytes without DOX), the “total ATP levels, normal conditions” value is “did not have an impact on ATP levels”. Moreover, the “mitochondrial ROS generation” value in data set [11] is “significantly attenuated the excessive generation of mitochondrial ROS”. This compound showed an overall survival rate with DOX-induced HF mice [4] (200 mg/kg i.p. daily Days 15–28 after DOX 15 mg/kg i.p.) of 90%. In addition, the “survival rate, dose dependence” value with DOX-induced HF mice [4] (50, 100, 200 mg/kg i.p. daily Days 15–28 after DOX) is reported as “increased in a dose-dependent manner”. In the data set on DOX-induced HF mice [12], the “diastolic LV anterior wall diameter (LVAWd)” value is reported as “thicker diastolic LV anterior wall diameter”. Further, the pathology score result in the data set on DOX-induced HF mice [13] (H&E) was “lower pathology score”. For the same compound, in the data set on DOX-induced HF mice [13] (Masson trichrome), the collagen deposition entry was “lesser collagen deposition”. For the same compound, in the data set with DOX-induced HF mice [5], the “serum CK activity” value was “completely reversed” and the “serum LDH activity” value is on record as “completely reversed”. Moreover, in the data set with DOX-induced HF mice [14], the BNP level entry is “lower levels” and the NT-proBNP level result is on record as “lower levels”. Moreover, on transferrin [15], binding was characterised by a dissociation constant (Kd) of 2410 nM. Besides, the myocardial iron content result in data set [6] is “effectively restored to normal”. Also, the “total transferrin level in mouse myocardium” value with transferrin [7] (regardless of the presence of DOX) is “significantly increased the total transferrin levels”. In the data set on TFRC [8], the “TFRC level in mouse myocardium” value is “consistent with the trend observed for TFRC”. Moreover, on transferrin [16], the “transferrin mRNA level” value is listed as “did not affect the mRNA content of transferrin”. Further, in the data set on TFRC [17], the “TFRC mRNA level / transcription” value was “increased the TFRC transcription”. For the same compound, at transferrin [18], the “half-life of transferrin protein (in words)” value is recorded as “could increase the half-life of transferrin protein”. The “TFRC stability (in words)” value in the data set on TFRC [19] is reported as “decreased TFRC stability”. The “content of immunoprecipitated transferrin” value in data set [20] is listed as “much higher”. Moreover, the “iron content, DOX-treated cardiomyocytes” value in data set [21] was “restored the decline in iron content”. Also, the “LDH content in supernatant” value in data set [22] is listed as “much lower”. For the same compound, the ATP production entry in data set [23] is “noticeably augmented ATP production”.

In the case of `C[C@@H](CN1CC(=O)NC(=O)C1)N1CC(=O)NC(=O)C1` [dexrazoxane (DXZ), dexrazoxane], the chemotherapy resistance result with cancer cells is “potential to confer chemotherapy resistance to cancer cells”.

As for “ferric derisomaltose [ferric derisomaltose (FDI)]”, in the data set on HF patients, the “HF symptoms and rehospitalization” value is “could alleviate HF symptoms and reduce rehospitalization”.

Values taken from PMC11252382 (Acta Pharmaceutica Sinica. B, 2024).
